The target in data set [1] is T1, Cytochrome P450 2C9 (Homo sapiens, UniProt P11712). As to the kind of experiment: Activity of human CYP2C9 expressed in microsomes isolated from baculovirus infected insect cell assessed as enzyme-mediated compound formation treated with [14C]-rivoglitazone at 20 uM after 2 hrs by radio-HPLC/LC-MS/MS analysis in presence of NADPH-generating system. The format is ADME. Put shortly: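 Baculovirus-insect-cell microsomes expressing the human CYP (1 mg/ml protein) were incubated with [14C]rivoglitazone (20 μM) in 50 mM potassium phosphate (pH 7.4) or 100 mM Tris-HCl (pH 7.5) with an NADPH-generating system (2 mM NADP+, 20 mM glucose 6-phosphate, 2 units/ml G6PDH, 10 mM MgCl2) for 2 h at 37°C. Insect-cell control supersomes served as the control. Reactions were stopped with acetonitrile, and the concentrated supernatants were analysed by radio-HPLC, LC-MS and LC-MS/MS.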

Data set [2] deals with T2, Cytochrome P450 2C8 (Homo sapiens, UniProt P10632).
T2 sequence (P10632 whole entry): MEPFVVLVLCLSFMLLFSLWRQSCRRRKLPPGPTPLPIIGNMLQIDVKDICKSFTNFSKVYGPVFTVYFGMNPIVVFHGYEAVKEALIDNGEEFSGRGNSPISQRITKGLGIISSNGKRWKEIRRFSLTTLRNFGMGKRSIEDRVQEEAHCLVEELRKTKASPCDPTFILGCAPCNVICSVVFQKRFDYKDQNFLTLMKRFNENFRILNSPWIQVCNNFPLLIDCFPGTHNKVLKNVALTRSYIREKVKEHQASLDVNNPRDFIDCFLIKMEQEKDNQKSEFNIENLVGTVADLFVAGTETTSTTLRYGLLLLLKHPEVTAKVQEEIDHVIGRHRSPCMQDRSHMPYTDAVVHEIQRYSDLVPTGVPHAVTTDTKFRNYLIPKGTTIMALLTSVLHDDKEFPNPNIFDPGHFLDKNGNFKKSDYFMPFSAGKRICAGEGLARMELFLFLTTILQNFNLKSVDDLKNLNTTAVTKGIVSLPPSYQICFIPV
As to the kind of experiment: Activity of human CYP2C8 expressed in microsomes isolated from baculovirus infected insect cell assessed as enzyme-mediated compound formation treated with [14C]-rivoglitazone at 20 uM after 2 hrs by radio-HPLC/LC-MS/MS analysis in presence of NADPH-generating system. The format is ADME. In a few lines:
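Baculovirus/insect-cell microsomes expressing single human CYPs, 1 mg/ml protein, with 50 mM potassium phosphate (pH 7.4) or 100 mM Tris-HCl (pH 7.5). NADPH-generating system: 2 mM NADP⁺, 20 mM glucose 6-phosphate, 2 units/ml G6PDH, 10 mM MgCl₂. [¹⁴C]rivoglitazone at 20 μM, 2 h at 37°C with shaking. Control used insect-cell control supersomes. Stopped with acetonitrile; supernatant concentrated under nitrogen; metabolites analysed by radio-HPLC, LC-MS and LC-MS/MS.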

Data set [3] is described as follows: Drug metabolism in po dosed monkey bile assessed as formation of 5-(4-((6-methoxy-1H-benzo[d]imidazol-2-yl)methoxy)benzyl)thiazolidine-2,4-dione. The format is ADME, organism-based, Macaca mulatta. Conditions: rhesus monkey, in vivo.
The target in data set [4] is T2, Cytochrome P450 2C8. As to the kind of experiment: Activity of human CYP2C8 expressed in microsomes isolated from baculovirus infected insect cell assessed as enzyme-mediated 3-(4-((6-methoxy-1-methyl-1H-benzo[d]imidazol-2-yl)methoxy)phenyl)-2-(methylthio)propanamide formation at 20 uM after 2 hrs by radio-HPLC/LC-MS/MS analysis in presence of NADPH-generating system/SAM. Type of data set: ADME.

In data set [5] the target is T1, Cytochrome P450 2C9. As to the kind of experiment: Activity of human CYP2C9 expressed in microsomes isolated from baculovirus infected insect cell assessed as enzyme-mediated 3-(4-((6-methoxy-1-methyl-1H-benzo[d]imidazol-2-yl)methoxy)phenyl)-2-(methylsulfinyl)propanamide formation at 20 uM after 2 hrs by radio-HPLC/LC-MS/MS analysis in presence of NADPH-generating system/SAM. Type of data set: ADME.

The target of data set [6] is T3, Cytochrome P450 3A5 (Homo sapiens, UniProt P20815). The experiment in a line: Activity of human CYP3A5 expressed in microsomes isolated from baculovirus infected insect cell assessed as enzyme-mediated (2S,3S,4S,5R,6R)-3,4,5-trihydroxy-6-(5-(4-((6-methoxy-1-methyl-1H-benzo[d]imidazol-2-yl)methoxy)benzyl)-2,4-dioxothiazolidin-3-yl)tetrahydro-2H-pyran-2-carboxylic acid formation at 20 uM after 2 hrs by radio-HPLC/LC-MS/MS analysis in presence of UDPGA and UDPGA/SAM. The format is ADME.

Data set [7] deals with T3, Cytochrome P450 3A5. As to the kind of experiment: Activity of human CYP3A5 expressed in microsomes isolated from baculovirus infected insect cell assessed as enzyme-mediated 5-(4-((6-methoxy-1H-benzo[d]imidazol-2-yl)methoxy)benzyl)thiazolidine-2,4-dione formation at 20 uM after 2 hrs by radio-HPLC/LC-MS/MS analysis in presence of NADPH-generating system and NADPH-generating system/SAM. Type of data set: ADME. In a few lines: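 cDNA-expressed human CYP3A5 in baculovirus-insect-cell microsomes (1 mg/ml protein) was incubated with [¹⁴C]rivoglitazone (20 μM) in 50 mM potassium phosphate (pH 7.4) or 100 mM Tris-HCl (pH 7.5). NADPH-generating system: 2 mM NADP⁺, 20 mM glucose 6-phosphate, 2 units/ml G6PDH, 10 mM MgCl₂. Incubation ran 2 h at 37°C with shaking; insect-cell control supersomes served as control. Acetonitrile stop, supernatant concentrated, then radio-HPLC, LC-MS and LC-MS/MS.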

For data set [8], the target named is T2, Cytochrome P450 2C8. The experiment in a line: Activity of human CYP2C8 expressed in microsomes isolated from baculovirus infected insect cell assessed as enzyme-mediated 3-(4-((6-methoxy-1-methyl-1H-benzo[d]imidazol-2-yl)methoxy)phenyl)-2-(methylthio)propanoic acid formation at 20 uM after 2 hrs by radio-HPLC/LC-MS/MS analysis in presence of NADPH-generating system/SAM and UDPGA/SAM. The format is ADME.

A further data set concerns Liver microsome. The experiment in a line: Drug metabolism in human liver microsomes assessed as formation of 2-amino-3-((1-carboxy-2-(4-((6-methoxy-1-methyl-1H-benzo[d]imidazol-2-yl)methoxy)phenyl)ethyl)disulfanyl)propanoic acid at 20 uM by radio-HPLC/LC-MS/MS analysis. The format is ADME.

Drug metabolism data for two compounds are collected here from ChEMBL document CHEMBL3526048, “In vitro metabolism of rivoglitazone, a novel peroxisome proliferator-activated receptor γ agonist, in rat, monkey, and human liver microsomes and freshly isolated hepatocytes” (Drug Metab Dispos, 2011).

T1 sequence (P11712 whole entry): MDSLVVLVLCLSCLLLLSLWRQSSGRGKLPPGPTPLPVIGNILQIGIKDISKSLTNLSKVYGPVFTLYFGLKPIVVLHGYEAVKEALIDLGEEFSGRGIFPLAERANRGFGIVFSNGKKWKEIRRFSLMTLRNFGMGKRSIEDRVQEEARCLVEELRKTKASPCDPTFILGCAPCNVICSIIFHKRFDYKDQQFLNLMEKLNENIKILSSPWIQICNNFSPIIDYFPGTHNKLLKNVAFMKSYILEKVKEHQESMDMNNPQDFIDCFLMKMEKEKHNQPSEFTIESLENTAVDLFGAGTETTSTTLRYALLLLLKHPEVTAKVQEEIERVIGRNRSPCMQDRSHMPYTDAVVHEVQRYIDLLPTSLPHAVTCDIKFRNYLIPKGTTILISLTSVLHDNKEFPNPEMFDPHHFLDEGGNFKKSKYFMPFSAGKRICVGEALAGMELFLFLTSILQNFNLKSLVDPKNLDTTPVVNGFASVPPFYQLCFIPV
T3 sequence (P20815 whole entry): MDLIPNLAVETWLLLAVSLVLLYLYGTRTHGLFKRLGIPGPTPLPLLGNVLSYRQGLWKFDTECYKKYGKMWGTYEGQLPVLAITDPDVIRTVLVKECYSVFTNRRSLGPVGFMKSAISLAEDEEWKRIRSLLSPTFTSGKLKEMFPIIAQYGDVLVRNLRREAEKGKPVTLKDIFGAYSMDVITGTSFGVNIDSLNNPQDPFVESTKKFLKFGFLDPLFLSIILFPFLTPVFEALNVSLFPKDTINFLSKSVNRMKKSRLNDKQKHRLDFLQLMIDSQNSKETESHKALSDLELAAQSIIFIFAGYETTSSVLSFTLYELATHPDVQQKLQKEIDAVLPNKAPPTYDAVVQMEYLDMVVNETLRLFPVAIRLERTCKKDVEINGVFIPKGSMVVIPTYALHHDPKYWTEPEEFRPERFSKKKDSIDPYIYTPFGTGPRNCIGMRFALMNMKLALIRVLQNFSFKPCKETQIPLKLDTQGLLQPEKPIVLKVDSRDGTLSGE

As for `COc1ccc2nc(COc3ccc(CC(S)C(=O)O)cc3)n(C)c2c1` (centres undefined), the Drug metabolism entry at Cytochrome P450 2C9 [1] and on Cytochrome P450 2C8 [2] was “metabolite_detected” throughout.
As to `COc1ccc2nc(COc3ccc(C[14CH]4SC(=O)NC4=O)cc3)n(C)c2c1.Cl` (racemic), the Drug metabolism entry in data set [3] was “metabolite_detected”; at Cytochrome P450 2C8 [4], “metabolite_not_detected”; at Cytochrome P450 2C9 [5], “metabolite_not_detected”; at Cytochrome P450 3A5 [6], “metabolite_not_detected”; at Cytochrome P450 3A5 [7], “metabolite_detected”; on Cytochrome P450 2C8 [8] it was “metabolite_not_detected”. Besides, the Drug metabolism result with Liver microsome is given as “metabolite_not_detected”.
